Compound activity (PubChem)
A selection: hits, their analogues and other compounds. The true share with any hit is near 4.5%.
GPR7 antag – blocks human GPR7 receptor signaling. P48145. GPR7-expressing cells, fluorescence antagonist assay. inhibition, % at 4.4 µM. 290,000 tested, 1.1% active. AID 1861; in the data active means inhibition above about 16%, passing the limit was not always enough;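 further: cells stimulated with the agonist NPW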
OX1R antag-1 – OX1R (human) antagonism. OX1R-expressing cells, FRET antagonist read-out. 330,000 tested, 1.8% active. inhibition, % at 6.6 µM. AID 485270. O43613; in the data active means inhibition mostly above about 38%, no sharp cut-off; inactive means mostly below about 40%
OX1R antag-2 – human HCRTR1 antagonism. O43613. CHO/OX1R cells, Fluo-8 calcium fluorescence, orexin A. inhibition, % at 5 µM. 330,000 tested, 0.43% active;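 active means inhibition above its plate's threshold, mean inhibition of all tested compounds on the plate plus 3 SD, cut at about 37% in these data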
TAAR1 antagonist – antagonists of human TAAR1; Q96RJ0; CHO RD-HGA16 TAAR1, Fluo-8 calcium fluorescence, antagonist; inhibition, % at 3 µM; 360,000 tested, 1.5% active; AID 624466;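 active means inhibition above a per-plate cutoff, the mean inhibition of test compounds on that plate plus 3 SD, cut at about 49% in these data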
Target sequence (Q96RJ0 whole entry, looked up): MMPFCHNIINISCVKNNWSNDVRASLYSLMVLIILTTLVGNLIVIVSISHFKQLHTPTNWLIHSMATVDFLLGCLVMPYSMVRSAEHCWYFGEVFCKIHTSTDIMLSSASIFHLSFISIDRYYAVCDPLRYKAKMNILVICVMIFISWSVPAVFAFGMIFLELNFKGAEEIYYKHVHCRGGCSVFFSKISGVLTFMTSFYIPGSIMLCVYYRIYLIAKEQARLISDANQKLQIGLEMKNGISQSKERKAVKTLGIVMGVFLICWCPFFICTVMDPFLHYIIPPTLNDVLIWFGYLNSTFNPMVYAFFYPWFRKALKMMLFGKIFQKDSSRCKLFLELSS
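Test system – hTAAR1-expressing CHO RD-HGA16 cells, Gα16-coupled · Also added – β-PEA at EC80 concentration, post-compound challenge · Compound – 3 µM, single point · Incubation – dye loading 75 min at 37 °C, then 30 min room temperature · Measured by – Fluo-8 intracellular calcium dye fluorescence, real-time kinetic reads · Benchmarks – vehicle and agonist controls · Replicates – singlicate, one well per test compound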
CHO parental Ca – signal in parental CHO cells, OX1R antagonist counter-screen; parental CHO-K1, ATP-induced calcium, Fluo-8 fluorescence; inhibition, % at 5.6 µM; AID 463079; 330,000 tested, 0.63% active;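 active means inhibition above that plate's mean sample inhibition plus 3 SD, cut at about 26% in these data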
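test system = CHO parental line | reagent = ATP stimulus | measured by = intracellular calcium via Fluo-8 no-wash fluorescent dye | control set = ATP and no-ATP DMSO wells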
TAAR1 ag – human TAAR1 agonism; Q96RJ0; CHO RD-HGA16 TAAR1, Fluo-8 calcium fluorescence; vehicle wells 0%, saturating PEA agonist 100%; activation, % at 3 µM; 360,000 tested, 0.99% active; AID 624467;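 active means activation above the mean activation of all test compounds in the run plus 3 SD, cut at about 38% in these data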
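Benchmarks: low control DMSO, high control PEA (EC100); System: CHO RD-HGA16 cells carrying human TAAR1 plus Gα16; Detection: Fluo-8 fluorescence, 5 s baseline then 140 s kinetic read; Schedule: 17-24 h plating, Fluo-8 75 min 37 °C, 30 min RT; Read-out basis: % activation from peak over basal fluorescence ratio, DMSO-to-PEA scaled.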
Numbers stand for hits; – = inactive; · = no result shown.

SMILES	GPR7 antag	OX1R antag-1	OX1R antag-2	TAAR1 antagonist	CHO parental Ca	TAAR1 ag
O=C(Nc1ccccc1F)C1CCCN1S(=O)(=O)c1cccc2nsnc12 (centres undefined)	–	68.2	–	–	–	–
COc1ccc(C(C)NCCC(c2ccc(OC(C)C)cc2)c2ccccc2OC)cc1 (centres undefined)	–	·	·	–	·	44.4
N#Cc1cc([N+](=O)[O-])ccc1NC(=O)COC(=O)CN1C(=O)C2CCCCC2C1=O (centres undefined)	·	43.5	–	–	–	–
COC(=O)Cc1nnn2c1[C@@H](C)[C@@H](c1ccccc1Br)OC[C@@H]2c1ccccc1	·	·	·	–	·	–
COc1ccccc1C(CC(=O)c1ccccc1)C(=O)c1ccccc1 (centres undefined)	·	·	·	73	·	–
Cc1cc(OC(F)F)ccc1NC(=O)Nc1ccc2c(c1)OCO2	–	–	–	–	–	–
COC(=O)c1ccc(CN2C(=O)C(C)N(C(=O)c3c(F)cccc3F)c3ccccc32)cc1 (centres undefined)	–	–	–	83	–	42
COc1ccc(CCNC(=O)c2ccc3c(c2)N(Cc2ccc(F)cc2)CCS3)c(OC)c1	–	45.7	–	–	–	–
COc1cc(CN2CCCCCC2)cc([N+](=O)[O-])c1O	–	–	–	–	–	–
Cn1c(N)c(C(=O)COC(=O)Cc2ccc(F)cc2)c(=O)n(C)c1=O	·	·	·	–	·	–
Cc1ccc(S(=O)(=O)Nc2cc(C(C(=O)OC(C)C)C(=O)C(F)(F)F)c(O)c3ccccc23)c(C)c1 (centres undefined)	–	114	51	–	31	–
Cc1ccc(-n2c(-c3ccccc3)cc(/C=N/NC(=O)CC#N)c2-c2ccccc2)cc1	–	–	–	–	–	–
COc1cccc(-c2nc(CS(=O)(=O)CC(=O)NCCc3ccc(OC)cc3OC)c(C)o2)c1	–	–	–	–	–	–
COc1cccc(CN(C)C(=O)c2cccc(S(=O)(=O)N3CCN(c4ccccc4)CC3)c2)c1OC	·	·	·	–	·	–
O=C(C1CCCN(S(=O)(=O)c2cccc3nsnc23)C1)N1CC=C(c2ccccc2)CC1 (centres undefined)	–	–	–	50	–	–
COC(=O)[C@H](Cc1ccccc1)NC(=O)NCCc1ccc(OC)cc1	–	–	–	–	–	–
Cc1ccc(SCCNC(=S)Nc2cc(C)ccc2C)cc1	–	–	–	–	–	–
Cc1ccc(C(=O)N/C(=C/c2ccco2)C(=O)NCCc2c[nH]c3ccccc23)cc1	–	–	–	–	–	–
O=C(Cn1nc(C(=O)O)c2ccccc2c1=O)Nc1cccc(S(=O)(=O)N2CCCCCC2)c1	·	–	42.6	–	32.5	–
O=C(CCl)Nc1c(C(=O)Nc2ccc3c(c2)OCCO3)oc2ccccc12	–	68	–	–	–	–
C=CCNC(=O)CN1CCC(c2nc3ccccc3[nH]2)CC1	–	–	–	–	–	–
COC(=O)c1cc(C(=O)Nc2ccc(C)cn2)cc([N+](=O)[O-])c1	–	50	–	–	–	–
CSc1nc2ccc(NS(=O)(=O)c3ccc(Cl)s3)cc2s1	–	–	–	–	–	–
NC(=O)CSc1nnc(-c2ccc([N+](=O)[O-])cc2)o1	–	54.8	–	–	–	–
CC1Sc2ccc(S(=O)(=O)N3CCC(C(=O)NCC(C)c4ccccc4)CC3)cc2NC1=O (centres undefined)	–	–	–	–	34.0	41.7
SMILES	GPR7 antag	OX1R antag-1	OX1R antag-2	TAAR1 antagonist	CHO parental Ca	TAAR1 ag
O=[N+]([O-])c1c(NCc2ccco2)ccc2nonc12	–	68	–	–	–	–
Cc1nc(Cc2nnc(SCC(=O)N3c4ccccc4NC(=O)C3(C)C)o2)cs1	·	·	·	–	·	–
O=C(Cn1ncc2c1-c1ccccc1OC2)N(Cc1ccco1)C1CCCCC1	–	37	–	–	–	–
CC1CCN(c2ccc3c(c2)S(=O)(=O)c2cccc(C(=O)O)c2C3=O)CC1	·	–	–	–	–	–
O=C(Nc1ccccn1)c1ccc([N+](=O)[O-])o1	–	72.3	–	·	–	·
CCSc1nnc(-c2cc(Br)ccc2N=Cc2c(C)[nH]n(-c3ccccc3)c2=O)c(=O)[nH]1	–	75	–	–	–	–
CC(=O)Nc1nc2nc(-c3ccccc3)cc(-c3ccccc3)n2n1	–	–	–	–	–	–
Cc1ccc2nc(NC(=O)c3ccccn3)sc2c1	–	–	–	–	27	–
Cc1ccc(CNC(=O)COC(=O)c2cc3c(s2)CCC(C)C3)cc1 (centres undefined)	–	–	–	–	–	–
